As usually defined, the inhibition is how much of the control response was suppressed. Broadly, the IC50 is the point on the concentration scale where inhibition reaches its midpoint. Read a low IC50 as greater potency in that assay.

Assay [1] addresses DNA topoisomerase 2-alpha (Homo sapiens) (UniProt P11388). Description: Inhibition of human DNA topoisomerase-2alpha-mediated relaxation of supercoiled pBR322 at 100 uM after 30 mins using ethidium bromide staining by agarose gel electrophoresis. An outline of the steps: (§1)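 200 ng supercoiled pBR322 with 1 unit human topo IIα, with or without compound. Buffer was 10 mM Tris-HCl pH 7.9, 50 mM NaCl, 5 mM MgCl₂, 1 mM EDTA, 1 mM ATP and bovine serum albumin. Incubated 30 min at 30 °C, stopped with EDTA. Products run on 1% agarose gel, 25 V, 4 h, TAE buffer. Compound stocks 20 mM in DMSO.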

The target of assay [2] is T1, DNA topoisomerase 1 (Homo sapiens) (UniProt P11387).
T1 sequence (whole entry): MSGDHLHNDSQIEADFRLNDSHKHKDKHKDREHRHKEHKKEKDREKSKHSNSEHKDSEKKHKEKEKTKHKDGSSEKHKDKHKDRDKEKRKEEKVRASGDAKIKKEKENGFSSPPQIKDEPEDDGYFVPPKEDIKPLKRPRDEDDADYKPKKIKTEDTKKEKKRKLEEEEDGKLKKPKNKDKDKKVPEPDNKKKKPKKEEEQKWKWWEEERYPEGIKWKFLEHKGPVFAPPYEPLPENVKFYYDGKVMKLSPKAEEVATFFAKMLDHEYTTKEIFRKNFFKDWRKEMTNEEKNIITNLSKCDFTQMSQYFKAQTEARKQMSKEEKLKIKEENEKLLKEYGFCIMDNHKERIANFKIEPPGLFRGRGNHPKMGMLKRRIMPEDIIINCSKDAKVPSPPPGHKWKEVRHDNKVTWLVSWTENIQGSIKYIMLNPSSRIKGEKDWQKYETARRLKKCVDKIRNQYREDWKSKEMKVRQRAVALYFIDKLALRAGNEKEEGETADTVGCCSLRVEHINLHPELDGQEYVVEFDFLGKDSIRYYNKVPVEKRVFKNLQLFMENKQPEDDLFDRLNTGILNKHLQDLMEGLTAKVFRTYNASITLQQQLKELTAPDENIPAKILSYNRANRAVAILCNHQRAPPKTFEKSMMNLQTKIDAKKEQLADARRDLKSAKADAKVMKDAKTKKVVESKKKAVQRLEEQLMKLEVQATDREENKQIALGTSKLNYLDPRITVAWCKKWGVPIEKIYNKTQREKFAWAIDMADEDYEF
Description: Inhibition of recombinant human DNA topoisomerase-1-mediated relaxation of supercoiled pBR322 at 100 uM after 30 mins using ethidium bromide staining by agarose gel electrophoresis. An outline of the steps:
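Compounds from 20 mM DMSO stocks. 100 ng pBR322 plasmid DNA with 1 unit recombinant human topo I, with or without compound, 37 °C for 30 min. Relaxation buffer was 10 mM Tris-HCl pH 7.9, 150 mM NaCl, 0.1% BSA, 1 mM spermidine. Relaxation of supercoiled DNA assessed by gel imaging.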

Assay [3] has as its target DNA topoisomerase 2-alpha (Homo sapiens) (UniProt P11388). The assay is described as follows: Inhibition of human DNA topoisomerase-2alpha-mediated relaxation of supercoiled pBR322 at 20 uM after 30 mins using ethidium bromide staining by agarose gel electrophoresis. An outline of the steps:
as §1

In assay [4] the test system is T47D. Description: Cytotoxicity against human T47D cells after 2 days by cell counting kit-8 analysis. Format: functional, cell-based. Particulars: 48 h. In short, it runs like this: (§2)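 Cells grown per supplier's instructions, seeded at 2-4 × 10⁴ cells/well and incubated overnight in medium with 10% FBS at 37 °C, 5% CO₂. On day 2, after 4 h FBS starvation, medium was replaced with medium containing graded compound concentrations. Absorbance read at 450 nm. IC50 from a four-parameter logistic fit. Three independent experiments in triplicate, mean ± S.D.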
(Tetrazolium dyes change colour on reduction, which living cells bring about.)

The test system of assay [5] is HCT-15. The assay is described as follows: Cytotoxicity against human HCT15 cells after 2 days by cell counting kit-8 analysis. Format: functional, cell-based. Particulars: HCT-15, 48 h. In short, it runs like this: as §2
In assay [6] the test system is DU-145. The assay is described as follows: Cytotoxicity against human DU145 cells after 2 days by cell counting kit-8 analysis. Format: functional, cell-based. Conditions: DU-145, 48 h. An outline of the steps: as §2
Assay [7] has as its system HEK293. Description: Cytotoxicity against human HEK293 cells after 2 days by cell counting kit-8 analysis. It counts as cell-based. Particulars: HEK293, 48 h. An outline of the steps: as §2

DNA topoisomerase 2-alpha (Homo sapiens), sequence (P11388 whole entry): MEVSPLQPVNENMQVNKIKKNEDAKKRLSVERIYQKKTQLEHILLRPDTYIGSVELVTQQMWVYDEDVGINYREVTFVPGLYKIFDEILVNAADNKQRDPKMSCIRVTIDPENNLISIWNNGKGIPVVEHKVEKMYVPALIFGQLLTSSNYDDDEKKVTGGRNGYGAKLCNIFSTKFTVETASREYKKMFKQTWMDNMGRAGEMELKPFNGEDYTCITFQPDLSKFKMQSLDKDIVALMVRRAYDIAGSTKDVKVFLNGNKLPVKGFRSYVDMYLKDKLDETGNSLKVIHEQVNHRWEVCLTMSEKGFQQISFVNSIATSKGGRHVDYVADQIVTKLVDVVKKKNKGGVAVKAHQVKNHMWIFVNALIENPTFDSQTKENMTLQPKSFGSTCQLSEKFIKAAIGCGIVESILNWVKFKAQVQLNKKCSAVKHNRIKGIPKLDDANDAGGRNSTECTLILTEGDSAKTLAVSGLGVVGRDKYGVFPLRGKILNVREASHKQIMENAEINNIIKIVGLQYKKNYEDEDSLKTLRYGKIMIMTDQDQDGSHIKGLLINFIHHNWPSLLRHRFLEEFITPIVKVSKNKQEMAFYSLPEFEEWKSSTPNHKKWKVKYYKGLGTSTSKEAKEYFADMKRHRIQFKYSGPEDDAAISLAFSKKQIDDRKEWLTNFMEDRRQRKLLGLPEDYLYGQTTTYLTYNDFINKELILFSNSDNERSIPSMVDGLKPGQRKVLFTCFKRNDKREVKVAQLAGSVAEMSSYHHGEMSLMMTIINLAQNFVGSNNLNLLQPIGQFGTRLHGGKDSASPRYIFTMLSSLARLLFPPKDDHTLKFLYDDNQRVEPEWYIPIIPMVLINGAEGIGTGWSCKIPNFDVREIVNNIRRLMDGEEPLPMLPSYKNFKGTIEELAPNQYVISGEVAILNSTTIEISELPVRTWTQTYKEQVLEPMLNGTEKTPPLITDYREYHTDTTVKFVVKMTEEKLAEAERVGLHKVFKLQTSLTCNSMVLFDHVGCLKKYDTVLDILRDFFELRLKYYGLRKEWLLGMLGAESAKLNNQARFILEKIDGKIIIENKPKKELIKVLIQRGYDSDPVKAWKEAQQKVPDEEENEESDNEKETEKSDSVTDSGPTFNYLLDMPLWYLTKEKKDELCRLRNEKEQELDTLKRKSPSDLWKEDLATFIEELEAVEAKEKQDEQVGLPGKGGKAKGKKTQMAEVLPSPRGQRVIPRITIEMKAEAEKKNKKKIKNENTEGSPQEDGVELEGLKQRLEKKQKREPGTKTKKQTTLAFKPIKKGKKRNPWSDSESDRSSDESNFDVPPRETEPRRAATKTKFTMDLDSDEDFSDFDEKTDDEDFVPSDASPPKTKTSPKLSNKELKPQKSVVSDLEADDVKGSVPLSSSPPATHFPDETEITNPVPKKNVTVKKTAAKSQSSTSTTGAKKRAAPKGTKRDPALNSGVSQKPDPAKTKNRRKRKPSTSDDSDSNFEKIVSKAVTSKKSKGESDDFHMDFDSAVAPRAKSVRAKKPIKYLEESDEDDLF

`Oc1ccc(-c2cc(-c3ccccn3)nc(-c3ccccc3Cl)c2)cc1`: the results for the inhibition in assay [1] and in assay [2] were 21.1% and 5.2%, respectively.

`Oc1ccc(-c2cc(-c3ccsc3)nc(-c3cccc(Cl)c3)c2)cc1`: the values for the inhibition in assay [1], in assay [3] and in assay [2] were 83.7%, 0% and 26%, respectively. For the same molecule, the concentration for half-maximal inhibition (IC50) in assay [4] was 7.39 µM; in assay [5], 5.76 µM; in assay [6], 6.22 µM; in assay [7] it was 2.67 µM.

`Oc1ccc(-c2cc(-c3ccccc3)nc(-c3cccc(Cl)c3)c2)cc1`: the inhibition in assay [1] is 76.8%; in assay [3] it was 0.5%; in assay [2] it was 0%. For the same molecule, the IC50 in assay [4] was found to be 4.79 µM; in assay [5] it was 6.1 µM; in assay [6], 5.36 µM; in assay [7] it was 2.82 µM.

In assay [3], `COc1cc([C@@H]2c3cc4c(cc3[C@@H](O[C@@H]3O[C@@H]5CO[C@@H](C)O[C@H]5[C@H](O)[C@H]3O)[C@H]3COC(=O)[C@H]23)OCO4)cc(OC)c1O` [ETOPOSIDE] had an inhibition of 20%. The IC50 in assay [4] came out at 2.39 µM; in assay [5], 1.17 µM; in assay [6] it was 1.21 µM; in assay [7] it was 1.21 µM.

Consider `CC[C@@]1(O)C(=O)OCc2c1cc1n(c2=O)Cc2cc3ccccc3nc2-1` [CAMPTOTHECIN], for which the IC50 in assay [4] was 1.53 µM; in assay [5] it was 1.38 µM; in assay [6] it was 1.06 µM; in assay [7], 1.01 µM.

Consider `Oc1cccc(-c2cc(-c3ccccc3)nc(-c3ccccc3Cl)c2)c1`, for which the figures for the inhibition in assay [1], in assay [3] and in assay [2] were 83%, 23% and 3.2%, respectively. Also, the IC50 in assay [4] amounted to 2.92 µM; in assay [5], 2.93 µM; in assay [6] it was 1.48 µM; in assay [7] it was 1.76 µM.

In the case of `Oc1cccc(-c2cc(-c3ccc(Cl)cc3)nc(-c3cccs3)c2)c1`, the inhibition is 75.5% in assay [1], 54.2% in assay [3] and 15.1% in assay [2]. In addition, the IC50 was determined as 10.5 µM in assay [4], 9.28 µM in assay [5], 11.6 µM in assay [6] and 11.8 µM in assay [7].

Take `Oc1cccc(-c2cc(-c3cccc(Cl)c3)nc(-c3ccccn3)c2)c1`: the inhibition in assay [1] turned out to be 2.4%; in assay [2] it was 0.4%.

For the molecule `Oc1cccc(-c2cc(-c3cccnc3)nc(-c3ccccc3Cl)c2)c1`, the inhibition in assay [1] and in assay [2] was 0% each time.

On to `Oc1cccc(-c2cc(-c3cccnc3)nc(-c3cccc(Cl)c3)c2)c1`, for which the inhibition in assay [1] came out at 0%; in assay [2], 27.6%.

`Oc1cccc(-c2cc(-c3ccccn3)nc(-c3ccccc3Cl)c2)c1`: the inhibition in assay [1] came out at 19.1%; in assay [2] it was 0%.

As to `Oc1ccc(-c2cc(-c3ccncc3)nc(-c3ccccc3Cl)c2)cc1`, the inhibition in assay [1] was found to be 0%; in assay [2], 9.9%.

For `Oc1ccc(-c2cc(-c3cccnc3)nc(-c3ccccc3Cl)c2)cc1`, the inhibition turned out to be 0% in assay [1] and 0.9% in assay [2].

`Oc1ccc(-c2cc(-c3ccncc3)nc(-c3ccc(Cl)cc3)c2)cc1`: the inhibition in assay [1] turned out to be 2.4%; in assay [2], 5.9%.

`Oc1cccc(-c2cc(-c3ccncc3)nc(-c3cccc(Cl)c3)c2)c1`: the inhibition in assay [1] is 13.9%; in assay [2], 0%.

Take `Oc1ccc(-c2cc(-c3ccncc3)nc(-c3cccc(Cl)c3)c2)cc1`: the inhibition in assay [1] was determined as 0%; in assay [2] it was 29.2%.

Regarding `COc1cccc2c1C(=O)c1c(O)c3c(c(O)c1C2=O)C[C@@](O)(C(=O)CO)C[C@@H]3O[C@H]1C[C@H](N)[C@H](O)[C@H](C)O1` [DOXORUBICIN], the IC50 in assay [4] was found to be 1.05 µM; in assay [5], 1.03 µM; in assay [6], 1.1 µM; in assay [7], 1.34 µM.

On to `Oc1cccc(-c2cc(-c3ccncc3)nc(-c3ccccc3Cl)c2)c1`, for which the inhibition turned out to be 0.7% in assay [1] and 0% in assay [2].
